The source made the active and inactive calls. The rule behind the calls is not given here.
What was measured:
[1] = test system: A549; test: Antitumor activity against human A549 cells xenografted in F344/N Jcl-rnu athymic rat assessed as tumor regression at 1.0 mg/kg, po relative to control
[2] = test system: Calu-6; test: Antitumor activity against human Calu-6 cells xenografted in RH-rnu/rnu athymic rat assessed as larger enclosed median lumen area by the halos in tumor by measuring vessel diameter at 1 mg/kg, po administered for 14 days by H33342 dye based fluorescence microscopic analysis; type: functional; conditions: time 14 day
Summary of the method: (§1)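 Calu-6 tumor-bearing athymic rats, three per group, received oral drug at 0.2 or 1 mg/kg or vehicle on days 0-13. They were killed 1 min after i.v. H33342 at 20 mg/kg on day 13. 10 µm cryosections were cut from five tumor levels at least 200 µm apart and examined under UV epifluorescence. The major axis of fluorescent halos around vessels was measured by image analysis, with a Mann-Whitney test.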

[3] = test system: LoVo; test: Antitumor activity against human LoVo cells xenografted in gamma-irradiation induced RH-rnu/rnu athymic rat assessed as tumor growth inhibition at 0.2 mg/kg, po administered once daily for 2 weeks and measured on day 14 relative to control; type: functional; conditions: light or radiation study, 336 h, read-out: TGI
Summary of the method: (§2)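 Rats were γ-irradiated with 7 Gy whole body, and 24 h later received s.c. tumor cells. Fragments (20-30 mg) from ~1,500 mm3 tumors were then implanted s.c. into irradiated athymic rats. Oral dosing at 0.2 or 1 mg/kg or vehicle ran once daily for 2 weeks from day 0. Tumors were measured with calipers twice weekly (length×width²×0.5). TGI% was taken versus vehicle on day 14 (BxPC-3: day 13), with an unpaired t test on RTV.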

[4] = test system: HUVEC; test: Inhibition of cell migration in VEGF-induced serum-starved human HUVEC cells at >= 10 nmol/L incubated for 22 hrs by calcein AM staining based fluorescence plate reader analysis; type: functional
Summary of the method: (§3)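 HUVECs starved 5 h in EBM-2 with 0.1% BSA, placed in upper chamber of microchamber plate; lower chamber held 10 ng/mL VEGF, 0.1% FBS, 0.1% BSA. Compound in both chambers. After 22 h, migrated cells stained with 4 μg/mL calcein AM, read at 485/530 nm; 100%/0% set with/without VEGF in 0.1% DMSO; n = 10.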

[5] = Tmax in F344/N JcL-rnu athymic rat at 0.2 mg/kg, po measured upto 72 hrs by HPLC-MS/MS analysis; type: ADME, organism-based; conditions: in vivo
Summary of the method: (§4)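 Female F344/N JcL-rnu rats, four per group, single p.o. dose suspended in 0.5% methyl cellulose. Tail-vein blood sampled at set times to 72 h. Serum spiked with internal standard, deproteinated with acetonitrile, analysed by HPLC-MS/MS. Parameters derived by noncompartmental analysis.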

[6] = test system: HUVEC; test: Inhibition of cell migration in VEGF-induced serum-starved human HUVEC cells at 1 nmol/L incubated for 22 hrs by calcein AM staining based fluorescence plate reader analysis relative to control; type: functional
Summary of the method: as §3

[7] = Inhibition of IGF-1R phosphorylation in serum starved human HT-29 cells incubated for 1 hr by immunoblotting analysis; type: cell-based
Summary of the method: (§5)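 Cells starved overnight in basic medium with 0.5% FBS, incubated 1 h with compound or 0.1% DMSO, then stimulated 5 min at 37°C with human recombinant cognate ligand. Receptor immunoprecipitated from lysate and immunoblotted for phosphotyrosine; IC50 by nonlinear regression of percent inhibition, n = 4.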

[8] = AUC (0-infinity) in F344/N JcL-rnu athymic rat at 5 mg/kg, po measured upto 72 hrs by HPLC-MS/MS analysis; type: ADME, organism-based; conditions: in vivo
Summary of the method: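 Female athymic rats, four per group, given a single oral dose suspended in 0.5% methyl cellulose in water. Tail-vein blood was drawn at set times up to 72 h. Serum was spiked with internal standard, deproteinated with acetonitrile and analysed by HPLC-MS/MS. AUCinf came from noncompartmental analysis.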

[9] = target: Platelet-derived growth factor receptor beta (Homo sapiens, UniProt P09619); test: Inhibition of PDGFR-beta (unknown origin) in presence of ATP
Platelet-derived growth factor receptor beta, sequence (P09619 whole entry): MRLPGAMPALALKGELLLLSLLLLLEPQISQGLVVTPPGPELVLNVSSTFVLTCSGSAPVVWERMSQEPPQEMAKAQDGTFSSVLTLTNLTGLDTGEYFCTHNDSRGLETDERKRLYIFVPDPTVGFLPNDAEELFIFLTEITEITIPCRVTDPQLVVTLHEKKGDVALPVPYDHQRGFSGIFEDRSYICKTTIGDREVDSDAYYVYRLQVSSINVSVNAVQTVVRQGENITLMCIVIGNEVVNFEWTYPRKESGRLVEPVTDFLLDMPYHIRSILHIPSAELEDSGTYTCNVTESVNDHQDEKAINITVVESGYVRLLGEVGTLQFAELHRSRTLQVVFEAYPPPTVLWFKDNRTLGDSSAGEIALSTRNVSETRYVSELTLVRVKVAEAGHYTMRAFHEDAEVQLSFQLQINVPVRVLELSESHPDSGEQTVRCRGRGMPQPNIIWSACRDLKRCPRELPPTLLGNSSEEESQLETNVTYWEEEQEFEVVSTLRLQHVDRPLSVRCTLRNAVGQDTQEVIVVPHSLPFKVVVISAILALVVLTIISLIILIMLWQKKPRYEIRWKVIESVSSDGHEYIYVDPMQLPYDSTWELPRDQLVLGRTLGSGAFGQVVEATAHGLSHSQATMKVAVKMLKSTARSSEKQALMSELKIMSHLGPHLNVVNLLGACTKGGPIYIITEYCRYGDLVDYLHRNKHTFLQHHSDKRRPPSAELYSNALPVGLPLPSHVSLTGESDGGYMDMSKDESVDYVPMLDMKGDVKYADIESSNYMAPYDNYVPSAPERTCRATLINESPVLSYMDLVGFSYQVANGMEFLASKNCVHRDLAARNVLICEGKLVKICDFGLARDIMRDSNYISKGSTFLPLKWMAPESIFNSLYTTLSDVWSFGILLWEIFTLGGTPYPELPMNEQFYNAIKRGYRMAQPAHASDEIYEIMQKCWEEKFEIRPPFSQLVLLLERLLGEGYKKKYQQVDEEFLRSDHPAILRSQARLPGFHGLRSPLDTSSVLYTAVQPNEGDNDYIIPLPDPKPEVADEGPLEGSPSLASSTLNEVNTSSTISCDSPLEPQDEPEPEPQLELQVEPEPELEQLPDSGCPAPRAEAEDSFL

[10] = target: Ephrin type-B receptor 2 (Homo sapiens, UniProt P29323); test: Inhibition of EphB2 (unknown origin) in presence of ATP
Ephrin type-B receptor 2, sequence (P29323 whole entry): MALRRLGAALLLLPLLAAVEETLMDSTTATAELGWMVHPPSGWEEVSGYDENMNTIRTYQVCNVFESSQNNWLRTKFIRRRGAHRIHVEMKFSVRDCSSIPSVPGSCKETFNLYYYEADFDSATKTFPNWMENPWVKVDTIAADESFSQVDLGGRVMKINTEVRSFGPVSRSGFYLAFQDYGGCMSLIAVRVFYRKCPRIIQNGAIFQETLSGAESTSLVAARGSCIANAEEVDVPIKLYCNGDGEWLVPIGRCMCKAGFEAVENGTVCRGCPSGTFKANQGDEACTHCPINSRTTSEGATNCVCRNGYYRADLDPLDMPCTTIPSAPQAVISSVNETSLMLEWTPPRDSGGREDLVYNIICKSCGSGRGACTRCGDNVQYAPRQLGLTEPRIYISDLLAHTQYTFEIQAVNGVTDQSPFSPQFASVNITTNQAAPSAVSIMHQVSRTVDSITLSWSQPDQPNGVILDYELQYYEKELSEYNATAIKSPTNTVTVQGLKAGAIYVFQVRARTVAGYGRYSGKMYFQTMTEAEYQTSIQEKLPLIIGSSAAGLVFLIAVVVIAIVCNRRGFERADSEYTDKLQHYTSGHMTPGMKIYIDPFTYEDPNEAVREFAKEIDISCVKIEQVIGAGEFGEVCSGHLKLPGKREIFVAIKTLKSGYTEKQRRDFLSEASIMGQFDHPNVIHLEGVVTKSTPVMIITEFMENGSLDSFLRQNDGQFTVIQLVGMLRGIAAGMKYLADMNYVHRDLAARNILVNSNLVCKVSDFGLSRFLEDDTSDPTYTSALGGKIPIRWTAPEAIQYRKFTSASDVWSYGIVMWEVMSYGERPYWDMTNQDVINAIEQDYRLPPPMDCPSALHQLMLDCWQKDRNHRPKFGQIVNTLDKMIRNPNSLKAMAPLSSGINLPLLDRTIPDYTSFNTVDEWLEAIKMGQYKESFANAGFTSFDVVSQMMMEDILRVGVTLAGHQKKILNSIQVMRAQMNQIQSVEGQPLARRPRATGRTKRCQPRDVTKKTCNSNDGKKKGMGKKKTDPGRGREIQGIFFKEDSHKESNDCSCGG
Summary of the method: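 Cell-free kinase assay using recombinant tyrosine kinases with 1 μmol/L ATP, run in quadruplicate. IC50 values determined.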

[11] = Half life in F344/N JcL-rnu athymic rat at 1 mg/kg, po measured upto 72 hrs by HPLC-MS/MS analysis; type: ADME, organism-based; conditions: in vivo
Summary of the method: as §4

[12] = test system: Calu-6; test: Antitumor activity against human Calu-6 cells xenografted in RH-rnu/rnu athymic rat assessed as increased ratio of enlarged vessels with >100 uM diameter in tumor at 1 mg/kg, po administered for 14 days by H33342 dye based fluorescence microscopic analysis relative to control; type: functional; conditions: time 14 day
Summary of the method: as §1

[13] = Tmax in F344/N JcL-rnu athymic rat at 0.04 mg/kg, po measured upto 72 hrs by HPLC-MS/MS analysis; type: ADME, organism-based; conditions: in vivo
Summary of the method: as §4

[14] = test system: SK-OV-3; test: Antitumor activity against human SK-OV-3 cells xenografted in gamma-irradiation induced RH-rnu/rnu athymic rat assessed as tumor growth inhibition at 1.0 mg/kg, po administered once daily for 2 weeks and measured on day 14 relative to control; type: functional; conditions: SK-OV-3, light or radiation study, 336 h, read-out: TGI
[15] = target: Mitogen-activated protein kinase 1 (Homo sapiens, UniProt P28482); test: Inhibition of ERK2 phosphorylation in EGF-stimulated serum-starved human HUVEC cells by immunoblotting analysis; type: cell-based
Mitogen-activated protein kinase 1, sequence (P28482 whole entry): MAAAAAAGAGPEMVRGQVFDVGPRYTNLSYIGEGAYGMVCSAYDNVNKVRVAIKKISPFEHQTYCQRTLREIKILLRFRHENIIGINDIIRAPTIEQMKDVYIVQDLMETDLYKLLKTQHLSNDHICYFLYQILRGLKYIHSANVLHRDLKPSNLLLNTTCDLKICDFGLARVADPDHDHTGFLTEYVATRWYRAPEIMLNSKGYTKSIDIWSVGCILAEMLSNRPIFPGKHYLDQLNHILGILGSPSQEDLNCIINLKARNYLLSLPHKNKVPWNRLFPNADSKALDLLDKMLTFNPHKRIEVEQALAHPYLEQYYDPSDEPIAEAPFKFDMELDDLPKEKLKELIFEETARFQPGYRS

[16] = test system: ZR-75-1; test: Antitumor activity against human ZR-75-1 cells xenografted in gamma-irradiation induced RH-rnu/rnu athymic rat assessed as tumor growth inhibition at 0.2 mg/kg, po administered once daily for 2 weeks and measured on day 14 relative to control; type: functional; conditions: ZR-75-1, light or radiation study, 336 h, read-out: TGI
[17] = test system: A549; test: Antitumor activity against human A549 cells xenografted in F344/N Jcl-rnu athymic rat assessed as reduction in number of CD31-positive cells in viable regions of tumor at 1.0 mg/kg, po administered once daily for 7 days by immunofluorescence staining analysis relative to control; conditions: time 7 day
[18] = target: Epidermal growth factor receptor (Homo sapiens, UniProt P00533); test: Inhibition of EGFR phosphorylation in serum starved human A-431 cells incubated for 1 hr by immunoblotting analysis; type: cell-based
Epidermal growth factor receptor, sequence (P00533 whole entry): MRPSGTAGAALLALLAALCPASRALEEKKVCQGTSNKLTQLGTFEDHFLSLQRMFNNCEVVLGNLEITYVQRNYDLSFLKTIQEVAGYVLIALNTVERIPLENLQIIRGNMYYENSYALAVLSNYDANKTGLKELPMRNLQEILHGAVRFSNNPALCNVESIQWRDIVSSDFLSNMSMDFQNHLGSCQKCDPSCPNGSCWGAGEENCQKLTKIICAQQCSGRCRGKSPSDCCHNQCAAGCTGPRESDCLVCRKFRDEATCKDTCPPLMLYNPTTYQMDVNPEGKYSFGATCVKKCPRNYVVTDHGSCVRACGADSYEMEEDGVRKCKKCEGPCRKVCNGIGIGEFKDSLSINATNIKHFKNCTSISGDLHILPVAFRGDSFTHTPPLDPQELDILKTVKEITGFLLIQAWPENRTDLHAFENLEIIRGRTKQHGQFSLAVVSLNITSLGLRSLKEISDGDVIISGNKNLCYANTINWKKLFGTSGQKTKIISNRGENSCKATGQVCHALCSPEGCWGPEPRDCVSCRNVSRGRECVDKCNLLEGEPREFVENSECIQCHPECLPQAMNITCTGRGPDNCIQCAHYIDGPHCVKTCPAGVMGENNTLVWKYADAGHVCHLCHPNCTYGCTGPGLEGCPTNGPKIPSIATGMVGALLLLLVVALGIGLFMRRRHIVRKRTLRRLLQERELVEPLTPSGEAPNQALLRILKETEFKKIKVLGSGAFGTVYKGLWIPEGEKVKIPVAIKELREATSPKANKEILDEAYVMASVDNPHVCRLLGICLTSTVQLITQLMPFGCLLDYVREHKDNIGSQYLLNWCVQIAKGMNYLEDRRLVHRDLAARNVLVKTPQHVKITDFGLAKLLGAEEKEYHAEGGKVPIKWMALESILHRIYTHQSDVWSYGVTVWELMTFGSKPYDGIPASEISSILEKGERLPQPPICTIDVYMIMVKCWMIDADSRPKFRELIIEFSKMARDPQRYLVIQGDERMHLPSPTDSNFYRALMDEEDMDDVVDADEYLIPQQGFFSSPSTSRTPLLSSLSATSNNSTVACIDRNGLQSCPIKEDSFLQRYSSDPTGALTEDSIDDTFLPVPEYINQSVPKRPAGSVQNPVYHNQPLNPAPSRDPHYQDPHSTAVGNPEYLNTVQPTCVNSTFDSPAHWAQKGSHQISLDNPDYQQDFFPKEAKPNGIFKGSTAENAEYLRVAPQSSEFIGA
Summary of the method: as §5

[19] = Cmax in F344/N JcL-rnu athymic rat at 1 mg/kg, po measured upto 72 hrs by HPLC-MS/MS analysis; type: ADME, organism-based; conditions: in vivo
Summary of the method: as §4

[20] = test system: Calu-6; test: Antitumor activity against human Calu-6 cells xenografted in RH-rnu/rnu athymic rat assessed as tumor growth inhibition at 0.2 mg/kg, po administered once daily for 6 to 21 days by DCE-MRI analysis; conditions: time 6-21 day
[21] = test system: PC-3; test: Antitumor activity against human PC-3 cells xenografted in gamma-irradiation induced RH-rnu/rnu athymic rat assessed as tumor growth inhibition at 1.0 mg/kg, po administered once daily for 2 weeks and measured on day 14 relative to control; type: functional; conditions: PC-3, light or radiation study, 336 h, read-out: TGI
[22] = test system: CAKI-1; test: Antitumor activity against human CAKI-1 cells xenografted in gamma-irradiation induced RH-rnu/rnu athymic rat assessed as tumor growth inhibition at 1.0 mg/kg, po administered once daily for 2 weeks and measured on day 14 relative to control; type: functional; conditions: CAKI-1, light or radiation study, 336 h, read-out: TGI
Summary of the method: as §2

COc1cc2nccc(Oc3ccc(NC(=O)Nc4cc(C)on4)c(Cl)c3)c2cc1OC [TIVOZANIB]
tumor regression % at 1 mg/kg [1]: 33%
Activity [2]: 65.8 um
inhibition in vivo at 0.2 mg/kg [3]: 60.3%
inhibition [4]: Active
Tmax [5]: 2.63 h
inhibition at 0.001 µM [6]: ~40%
IC50 [7]: Not Determined(Insoluble)
AUC(0-inf) [8]: 44500 ng·h/mL
IC50 [9]: 49 nM
IC50 [10]: 24 nM
half-life [11]: 8.13 h
Activity [12]: 30.3%
Tmax [13]: 3.63 h
inhibition in vivo at 1 mg/kg [14]: 99.2%
inhibition [15]: inactive
inhibition in vivo at 0.2 mg/kg [16]: 77.2%
Activity [17]: 78.2%
IC50 [18]: Not Determined(Insoluble)
Cmax [19]: 484 ng/mL
Activity [20]: Active
inhibition in vivo at 1 mg/kg [21]: 95.9%
inhibition in vivo at 1 mg/kg [22]: > 100%

— ChEMBL document CHEMBL5661970 (Cancer Res, 2006)
